From PubChem BioAssay
Rows were chosen to be rich in hits. Some 2.6% of all compounds tested hit in one or more screens of this group.
Apaf1 inhib = inhibitors of human Apaf-1 apoptosome, primary screen, biochemical, DEVD-Rh110 fluorescence, uHTS; Apoptotic protease-activating factor 1 (Homo sapiens), O14727; inhibition, % at 20 µM; actives 0.71% (n = 330,000); reconstituted apoptosome caspase-3 activity; AID 489030, 2010; active = inhibition of at least 40% at 20 µM;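 note: plate controls were DMSO wells for no effect and DEVD-CHO caspase inhibitor wells for full effect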
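Material: cell-free apoptosome with Apaf-1, procaspase-3 and caspase-9; Buffer or medium: Hepes pH 7.5 with detergent and BSA; Reagent: cytochrome c trigger plus (Z-DEVD)2-Rh110 caspase-3 substrate; Times: compound with Apaf-1, dATP, procaspase-3 30 min, then 50 min reaction, room temperature; Technique: Rh110 fluorescence intensity.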
PRMT1 inh = PRMT1 methyltransferase inhibitors, primary screen, biochemical, fluorescence polarization; Protein arginine N-methyltransferase 1 (Homo sapiens), Q99873; recombinant PRMT1, activity-based probe fluorescence polarization; inhibition, % at 2.79 µM; actives 1.3% (n = 370,000); AID 652257, 2013;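 active = inhibition above about 21% made by adding two undisclosed values, limit read from the data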
PAD4 inh = human PAD4 inhibitors, primary screen, biochemical, fluorescence polarization, 1536-well format. Protein-arginine deiminase type-4 (Homo sapiens), Q9UM07. recombinant PAD4, RCA probe fluorescence polarization. inhibition, % at 6.36 µM. actives 0.41% (n = 330,000). AID 485272, 2010;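 active = percent inhibition above a cutoff equal to the mean of all tested compounds plus 3 SD, cut at about 15% in these data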;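 note: 0% = PAD4 with RCA probe and DMSO and 100% = probe without PAD4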
TDP2 inh = human TDP2 enzyme inhibitors, primary screen, biochemical, epi absorbance, recombinant enzyme; AID 720702, 2013; Tyrosyl-DNA phosphodiesterase 2 (Homo sapiens), O95551; inhibition, % at 12.8 µM; T5PNP hydrolysis, p-nitrophenol absorbance 415 nm; actives 0.34% (n = 370,000);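 active = inhibition above the mean of all tested compounds plus 3 SD, set per campaign, cut at about 25% in these data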;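 note: 0% = DMSO with enzyme and 100% = buffer with substrate but no TDP2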
Target sequence (O95551 whole entry, looked up): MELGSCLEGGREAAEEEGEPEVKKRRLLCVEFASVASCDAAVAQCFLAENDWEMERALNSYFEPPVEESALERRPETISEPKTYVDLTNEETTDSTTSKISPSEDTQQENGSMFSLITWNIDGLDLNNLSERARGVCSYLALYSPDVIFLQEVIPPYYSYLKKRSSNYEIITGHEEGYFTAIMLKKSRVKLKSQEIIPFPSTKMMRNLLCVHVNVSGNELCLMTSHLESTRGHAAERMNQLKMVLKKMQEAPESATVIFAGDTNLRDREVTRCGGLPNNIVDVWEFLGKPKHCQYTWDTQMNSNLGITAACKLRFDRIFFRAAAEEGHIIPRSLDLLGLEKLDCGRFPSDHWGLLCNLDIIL
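test system = human TDP2 enzyme | input = TDP2 enzyme at 120 nM final | medium = 50 mM Tris-HCl pH 7.5 with Mg2+, KCl, DTT, BSA | also added = T5PNP substrate, 5 mM | times = 2 h at 37 °C | technique = epi absorbance | benchmarks = high control without enzyme, low control DMSO plus TDP2 | replication = each compound tested once, singlicate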
GSTO1 inh = inhibitors of recombinant GSTO1, primary screen, counter-screen for RBBP9 inhibitor project, biochemical, fluorescence polarization. Glutathione S-transferase omega-1 (Homo sapiens), P78417. activity-based probe fluorescence polarization. inhibition, % at 5.96 µM. actives 1.1% (n = 300,000). AID 1974, 2009;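 active = inhibition above the campaign mean inhibition plus 3 SD, cut at about 35% in these data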;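 note: 0% = GSTO1-1 with DMSO and 100% = wells lacking GSTO1-1 enzyme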
Target sequence (P78417 whole entry, looked up): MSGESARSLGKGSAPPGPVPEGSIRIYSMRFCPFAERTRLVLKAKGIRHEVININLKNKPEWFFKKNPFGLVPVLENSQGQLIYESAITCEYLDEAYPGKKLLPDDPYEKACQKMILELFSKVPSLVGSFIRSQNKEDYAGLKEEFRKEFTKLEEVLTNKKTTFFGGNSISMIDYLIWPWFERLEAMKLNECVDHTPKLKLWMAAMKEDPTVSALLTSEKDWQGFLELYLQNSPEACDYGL
PRMT1 confirm = PRMT1 methyltransferase inhibitors, confirmation, biochemical, fluorescence polarization, triplicate; shares compounds with PRMT1 inh; recombinant His-PRMT1, activity-based probe fluorescence polarization; actives 42% (n = 3,300); AID 687036, 2013; inhibition, % at 2.79 µM;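 active = mean inhibition across replicates above the hit cutoff derived for the earlier primary screen, cut at about 22% in these data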
* hit, by the source's call; ! = not confirmed by another sample.

`COC1=CC(=O)C=C(OC)C1=O` gave PRMT1 inh 56*, TDP2 inh -1 and PRMT1 confirm 54*.
Screening Cc1cccc(C)c1NC(=O)C1(C)CN(S(C)(=O)=O)CC(=O)N1CCc1ccc(O)cc1 (centres undefined) returned PRMT1 inh 4 and TDP2 inh -8.
CCOc1ccc(N2CSC3=C(C#N)C(c4ccco4)CC(=O)N3C2)cc1 (centres undefined) was read as Apaf1 inhib 37, PRMT1 inh 71*, PAD4 inh 0, TDP2 inh 34*, GSTO1 inh 31 and PRMT1 confirm 70*.
Screening S=c1[nH]nc(-c2ccco2)n1/N=C/c1cccc(Cl)c1Cl returned Apaf1 inhib 18, PRMT1 inh 33*, PAD4 inh 4, TDP2 inh -1, GSTO1 inh 24 and PRMT1 confirm 33*.
N#CC(C(=O)O)=C1CCCC1 was read as Apaf1 inhib -9, PRMT1 inh 0, PAD4 inh 0, TDP2 inh 3 and GSTO1 inh 12.
NC(=O)c1ccc(-n2c(CCC(=O)O)ccc2-c2cccs2)cc1 was read as Apaf1 inhib -7, PRMT1 inh 45*, PAD4 inh -6, TDP2 inh 5, GSTO1 inh -8 and PRMT1 confirm 14.
`CN(CCc1ccccc1)C(C(=O)c1ccc2c(c1)OCO2)c1nnnn1-c1ccccc1NC(=O)OC(C)(C)C` (centres undefined) gave PRMT1 inh 8 and TDP2 inh 3.
`CCOC(=O)C1(CC2CC2)CCN(Cc2ccc3cccc(F)c3n2)CC1` gave Apaf1 inhib 4, PRMT1 inh -3, PAD4 inh 0, TDP2 inh 0 and GSTO1 inh -1.
For N#CC1=C2SCN(c3ccccc3)CN2C(=O)CC1c1c(Cl)cccc1Cl (centres undefined) the results were Apaf1 inhib -2, PRMT1 inh 52*, PAD4 inh 3, TDP2 inh 3, GSTO1 inh 10 and PRMT1 confirm 55*.
`CC(=O)c1sc2nsc(SCCN3CCCC3)c2c1N` gave Apaf1 inhib -6, PRMT1 inh 35*, PAD4 inh -2, TDP2 inh -11, GSTO1 inh 24 and PRMT1 confirm 11.
`c1cc(CNc2ccc3c(c2)OCO3)ccn1` gave Apaf1 inhib 21, PRMT1 inh 37*, PAD4 inh 8, TDP2 inh 4, GSTO1 inh 9 and PRMT1 confirm 7.
For CC(C)c1ccc(N2C(=O)CC(Sc3ncn[nH]3)C2=O)cc1 (centres undefined) the results were Apaf1 inhib 12, PRMT1 inh 61*, PAD4 inh 3, TDP2 inh -4, GSTO1 inh 2 and PRMT1 confirm 64*.
For CC(C)N(C(=O)[C@H]1C[C@H](CC(=O)NCCc2ccccn2)C(=O)N2CCc3c([nH]c4cc(-c5ccco5)ccc34)[C@]12C)C(C)C the results were Apaf1 inhib 34, PRMT1 inh 40*, PAD4 inh -3, TDP2 inh -11 and PRMT1 confirm 1.
`O=C(Nc1ccc(Oc2cccc(C(F)(F)F)c2)nc1)c1ccco1` gave Apaf1 inhib -3, PRMT1 inh -1, PAD4 inh 1, TDP2 inh 0 and GSTO1 inh 0.
Screening C=CC(n1cncn1)C(O)(c1ccccc1)c1ccccc1 (centres undefined) returned Apaf1 inhib 2, PRMT1 inh 0, PAD4 inh -4, TDP2 inh -5 and GSTO1 inh 2.
For CN1CCc2nc(SCC(=O)Nc3ccc(OC(F)(F)F)cc3)c(C#N)c(-c3cccs3)c2C1 the results were Apaf1 inhib 23, PRMT1 inh 40*, PAD4 inh -4, TDP2 inh 10, GSTO1 inh -7 and PRMT1 confirm 41*.
For CC(C)n1nnnc1C1c2ccccc2C(=O)N1Cc1cccnc1 (centres undefined) the results were PRMT1 inh 1 and TDP2 inh 8.
CCOC(=O)COc1ccc(/C=C2/C(=O)NN(c3ccc(F)cc3)C2=O)cc1OC was read as Apaf1 inhib 9, PRMT1 inh 3, PAD4 inh 0, TDP2 inh -1 and GSTO1 inh 6.
Screening CCc1nnn2c1Cn1c3ccccc3c(=O)n1[C@@H](C(C)C)C2 returned PRMT1 inh -4 and TDP2 inh 3.
Cc1cc(C)nc(-n2ncc3c2CC(c2cccc(Cl)c2)CC3=O)n1 (centres undefined) was read as Apaf1 inhib 7, PRMT1 inh -5, PAD4 inh -1, TDP2 inh -11 and GSTO1 inh 3.
Screening CC(C)(C)C(=O)NCC12C=CC(O1)C1C(=O)N(c3ccccc3)C(=O)C12 (centres undefined) returned Apaf1 inhib -2, PRMT1 inh 81*, PAD4 inh 2, TDP2 inh 1, GSTO1 inh 0 and PRMT1 confirm 56*.
`Cc1[nH]c(=O)c(C#N)c2c1CCCC2` gave Apaf1 inhib 12, PRMT1 inh -1, PAD4 inh -4, TDP2 inh -3 and GSTO1 inh 2.
Screening Oc1c(C=Nc2ccccc2)sc2ccccc12 returned Apaf1 inhib 9, PRMT1 inh 59*, PAD4 inh 3, TDP2 inh 2, GSTO1 inh 5 and PRMT1 confirm 32*.
`COc1cc(C(=O)OCC(=O)N2CCCC2=O)cc(OC)c1C` gave Apaf1 inhib 7, PRMT1 inh 96*, PAD4 inh 2, TDP2 inh 1 and PRMT1 confirm -1.
Screening CCN(Cc1ccccc1)c1ccc(/C=C(\C#N)c2ccccn2)cc1 returned Apaf1 inhib 14, PRMT1 inh 57*, PAD4 inh -3, TDP2 inh -9, GSTO1 inh -11 and PRMT1 confirm -1.
COc1ccccc1N(CC(=O)Nc1ccccc1C(F)(F)F)S(=O)(=O)c1cccs1 was read as Apaf1 inhib -2, PRMT1 inh -3, PAD4 inh -1 and TDP2 inh -13.
